In ChEMBL document CHEMBL1143864, “Design and synthesis of potent antileishmanial cycloalkylidene-substituted ether phospholipid derivatives” (J Med Chem, 2008):

Tests used:
Leishmania infantum [1] = assay: Antileishmanial activity against Leishmania infantum MHOM/TN/80/IPT1/LEM235 promastigotes; format: functional, organism-based
Summary of the method: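 Promastigotes grown in RPMI 1640 with 10% FCS, L-glutamine and antibiotics at 26 °C. Compounds, 65 mM stock in DMSO/ethanol 50/50, diluted 5-fold in medium (100 to 0.8 µM). Culture at 2 × 10^6 cells/mL mixed 1:1 with compound, 72 h at 26 °C. PI/SYBR-14 live/dead staining, flow cytometry, ≥10 000 cells; IC50 per Hills et al.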

Leishmania infantum [2] = assay: Antileishmanial activity against Leishmania infantum MHOM/TN/80/IPT1/LEM235 intracellular amastigotes; format: functional, organism-based
Summary of the method: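 THP-1 cells differentiated with retinoic acid for 3 days, infected with L. infantum promastigotes (1:4, 37 °C, 5% CO2) overnight. Free parasites removed on Histopaque 1077. Infected cells at 4 × 10^5 cells/mL mixed 1:1 with compound, 72 h at 37 °C/5% CO2. Percent infected cells counted by Giemsa microscopy; IC50 as for promastigotes.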

THP-1 [3] = assay: Cytotoxicity against human THP1 cells after 72 hrs; format: cell-based; conditions: THP-1, 72 h
[4] = Toxicity in human erythrocytes assessed as hemolysis; format: cell-based, Erythrocyte
Summary of the method: (§1)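 Washed erythrocytes from EDTA blood of healthy volunteers mixed 1:1 with compound in PBS (100 to 6.25 µM), 1 h at 37 °C. After centrifugation, supernatant absorbance read at 550 nm (reference 625 nm). Hemolysis % = (A − A0)/(Amax − A0) × 100, with PBS background and water as 100% lysis.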

[5] = Toxicity in human erythrocytes assessed as hemolysis at 100 uM; format: cell-based, Erythrocyte; conditions: read-out: Activity; summary of the method: as §1
[6] = Toxicity in human erythrocytes assessed as hemolysis at 500 uM; format: cell-based, Erythrocyte; conditions: read-out: Activity
Leishmania donovani = assay: Antileishmanial activity against Leishmania donovani MHOM/IN/80/DD8/LEM703 promastigotes
THP-1 [7] = assay: Cytotoxicity against human THP1 cells at 50 uM after 72 hrs; format: cell-based; conditions: thp-1, 72 h
Summary of the method: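 THP-1 monocytes in RPMI 1640/10% FCS at 1 × 10^6 cells/mL incubated 72 h with compound (50 to 1.56 µM). Dual PI/SYBR-14 staining; alive/dead ratio by flow cytometry, excitation 488 nm, read at 545 and 645 nm. At least 10 000 cells per sample, each staining experiment repeated thrice.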

[8] = Half life in human; format: ADME, organism-based; conditions: in vivo

| Structure (SMILES) | IC50 (Leishmania infantum [1]) [µM] | IC50 (Leishmania infantum [2]) [µM] | IC50 (Leishmania donovani) [µM] | half-life [8] [h] | IC50 (THP-1 [3]) [µM] | HC50 [4] [µM] | hemolysis at 100 µM [5] [%] | hemolysis at 500 µM [6] [%] | Activity (THP-1 [7]) |
| --- | --- | --- | --- | --- | --- | --- | --- | --- | --- |
| C[N+]1(CCOP(=O)([O-])OCCCCC=C2CCCCCCCCCCCCCC2)CCCCC1 | 1.7 | 4.1 | 2 | – | 272 | 68.4 | 71.6 | 100 | – |
| C[N+](C)(C)CCOP(=O)([O-])OCCCCCC1CCCCCCCCCCCCCC1 | 1.4 | 0.7 | 0.9 | – | > 500 | > 100 | 8.7 | 100 | Non-toxic |
| C[N+](C)(C)CCOP(=O)([O-])OCCCCCC1CCCCCCCCC1 | 21.7 | 2.2 | < 3.13 | – | 363 | > 100 | 1.7 | 100 | – |
| C[N+]1(CCOP(=O)([O-])OCCCCCC2CCCCCCCCCCCCCC2)CCOCC1 | 1.9 | 0.4 | 1 | – | 244 | > 100 | 34.8 | 81.1 | – |
| C[N+]1(CCOP(=O)([O-])OCCCCC=C2CCCCCCCCCCCCCC2)CCOCC1 | 1.8 | 4.4 | 1.94 | – | 372 | > 100 | 45.4 | 88.3 | – |
| C[N+]1(CCOP(=O)([O-])OCCCCCC2CCCCCCCCCCCCCC2)CCCCC1 | 2.8 | 1 | 1 | – | 333 | > 100 | 28.7 | 80.8 | – |
| C[N+]1(C)C2CCC1CC(=CCOP(=O)([O-])OCCCCCCCCCCC=C1C3CC4CC(C3)CC1C4)C2 | > 100 | 9.1 | 41.6 | – | 147 | 61.3 | 82.3 | 100 | – |
| C[N+](C)(C)CC#CCOP(=O)([O-])OCCCCCCCCCCC=C1C2CC3CC(C2)CC1C3 | 44.3 | 5.2 | 41.1 | – | 75 | 100 | – | 100 | – |
| C[N+](C)(C)CCOP(=O)([O-])OCCCCC=C1CCCCCCCCCCCCCC1 | 2.2 | 3.8 | 2.3 | – | 154 | > 100 | 38 | 57.4 | – |
| CCCCCCCCCCCCCCCCOP(=O)([O-])OCC[N+](C)(C)C [MILTEFOSINE] | 23.9 | 6.7 | 8.7 | 100 | 28.6 | – | 96.1 | 100 | Toxic |

Second part, led by results:

| IC50 (Leishmania infantum [1]) [µM] | IC50 (Leishmania infantum [2]) [µM] | IC50 (Leishmania donovani) [µM] | half-life [8] [h] | Structure (SMILES) | IC50 (THP-1 [3]) [µM] | HC50 [4] [µM] | hemolysis at 100 µM [5] [%] | hemolysis at 500 µM [6] [%] | Activity (THP-1 [7]) |
| --- | --- | --- | --- | --- | --- | --- | --- | --- | --- |
| > 100 | 1.1 | 16.1 | – | C[N+](C)(C)[C@@H]1CCCC[C@H]1OP(=O)([O-])OCCCCCCCCCCC=C1CCCCC1 (relative stereo) | 28.7 | 59.8 | 81.6 | 100 | – |
| > 100 | 1.7 | 71.9 | – | CCCCCCCCCCCCCCCCOP(=O)([O-])O[C@@H]1CCCC[C@H]1[N+](C)(C)C (relative stereo) | 21.3 | > 100 | 20.4 | 55.4 | – |
| > 100 | 1.6 | 6 | – | C[N+](C)(C)[C@H]1CCCC[C@@H]1OP(=O)([O-])OCCCCC=C1CCCCCCCCCCCCCC1 (relative stereo) | 88.5 | 76.7 | 60.7 | 100 | – |
| 76.8 | 3.3 | < 3.2 | – | C[N+](C)(C)CCOP(=O)([O-])OCCCCC=C1CCCCCCCCC1 | 349 | > 100 | 2.1 | 41.8 | – |
| > 100 | 0.8 | 16.6 | – | C[N+](C)(C)[C@@H]1CCCC[C@H]1OP(=O)([O-])OCCCCCCCCCCC=C1C2CC3CC(C2)CC1C3 (relative stereo) | 39.7 | 66.6 | 66.8 | 100 | – |
| 38 | 0.3 | 3.9 | – | C[N+](C)(C)[C@@H]1CCC[C@H]1OP(=O)([O-])OCCCCCCCCCCC=C1C2CC3CC(C2)CC1C3 (relative stereo) | 75 | > 100 | 30.8 | 100 | – |
| < 3.1 | 0.2 | < 3.1 | – | C[N+](C)(C)[C@H]1CCC[C@@H]1OP(=O)([O-])OCCCCC=C1CCCCCCCCCCCCCC1 (relative stereo) | 75.4 | 44.3 | 80.5 | 100 | – |
| 100 | 0.75 | 68.2 | – | C[N+](C)(C)CCOP(=O)([O-])OCCCCCCCCCCC=C1CCCCCCCCCCCCCC1 | 37.7 | 100 | 17.7 | 100 | – |
| 2.9 | 0.11 | 1 | – | C[N+](C)(C)CCOP(=O)([O-])OCCCCCCCCCCC=C1CCCCCCCCC1 | 37.9 | > 100 | 25.5 | 43 | – |
| > 100 | 3.3 | 54.3 | – | CCCCCCCCCCCCCCCCOP(=O)([O-])O[C@@H]1CCC[C@H]1[N+](C)(C)C (relative stereo) | 34.1 | 43.1 | 100 | 100 | – |
| 50.2 | 0.9 | 41.5 | – | C[N+]1(CCOP(=O)([O-])OCCCCCCCCCCC=C2CCCCCCCCCCCCCC2)CCOCC1 | 36.2 | > 100 | 16.9 | 100 | – |
| > 100 | 1.1 | 8.6 | – | C[N+](C)(C)[C@@H]1CCC[C@H]1OP(=O)([O-])OCCCCCCCCCCC=C1CCCCC1 (relative stereo) | 30.7 | 76.3 | 66.4 | 100 | – |
| 84.5 | 3.6 | 65.9 | – | C[N+]1(CCOP(=O)([O-])OCCCCCCCCCCC=C2CCCCCCCCCCCCCC2)CCCCC1 | 72.6 | > 100 | 36 | 51.4 | – |
